Shown are actives, neighbours in structure and some others; about 2.6% of the full set was active somewhere.
SIAE primary: blocks human sialic acid acetylesterase; inhibition, % at 9.66 µM; SIAE FP-Rh probe binding, fluorescence polarization; hit rate 0.69% among 370,000; Q9HAT2;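 active means inhibition above a cutoff: mean of compounds within the control limits plus 3 SD of those, cut at about 17% in these data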;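 further: 0% = plate median of compound wells and 100% = probe without SIAE protein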
ABHD4 inh: inhibits mouse alpha/beta hydrolase domain 4. Q8VD66. purified mABHD4, FP-Rh probe fluorescence polarization. hit rate 0.54% among 370,000. inhibition, % at 8.92 µM. AID 720543;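 active means inhibition exceeding the mean over every tested compound plus 3 SD, cut at about 30% in these data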;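 further: 0% = plate median of compound wells and 100% = S159A mutant with DMSO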
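Test system: mABHD4 protein; Read-out basis: % inhibition; Incubation: 45 min + 60 min at 25 °C; Repeats: single replicate; Technique: fluorescence polarization with parallel and perpendicular emission, 525/598 nm; Compound: 8.92 µM, single dose; Benchmarks: full inhibition S159A mutant plus DMSO, zero as sample-well median.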
HTRA1 inh: HTRA1 (human) protease inhibition; Q92743; recombinant HTRA1, FP-rhodamine activity-based probe, fluorescence polarization; inhibition, % at 5.96 µM; hit rate 0.5% among 340,000; AID 504803; in the data active means inhibition above about 36%;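 further: 0% = enzyme with DMSO and 100% = wells lacking enzyme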
Target sequence (Q92743 whole entry, looked up): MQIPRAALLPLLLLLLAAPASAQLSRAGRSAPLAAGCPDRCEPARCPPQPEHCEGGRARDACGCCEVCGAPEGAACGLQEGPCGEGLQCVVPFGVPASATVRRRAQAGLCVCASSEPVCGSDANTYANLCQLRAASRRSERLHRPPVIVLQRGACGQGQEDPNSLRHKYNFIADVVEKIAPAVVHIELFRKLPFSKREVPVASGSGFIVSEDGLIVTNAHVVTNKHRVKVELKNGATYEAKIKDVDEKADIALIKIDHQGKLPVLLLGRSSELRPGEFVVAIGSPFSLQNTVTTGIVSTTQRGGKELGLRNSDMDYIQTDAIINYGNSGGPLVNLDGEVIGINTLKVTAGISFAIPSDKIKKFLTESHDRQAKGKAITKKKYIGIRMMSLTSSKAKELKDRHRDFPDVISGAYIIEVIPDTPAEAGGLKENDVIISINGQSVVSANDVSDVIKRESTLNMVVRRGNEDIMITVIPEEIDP
TCR CD3 inh: blocks the human TCR-CD3 interaction | TAMRA-labeled TCR probe fluorescence, biochemical | inhibition, % at 9.4 µM | hit rate 0.37% among 360,000; in the data active means inhibition above about 19%;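 further: recombinant mutant TCR 2C K166C tagged with TAMRA read by polarization; 0% = receptor in buffer alone and 100% = receptor with positive control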
PRMT1 inh: inhibitors of human PRMT1; recombinant PRMT1, activity-based probe fluorescence polarization; inhibition, % at 2.79 µM; hit rate 1.3% among 370,000; AID 652257;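 active means inhibition above about 21% made by adding two undisclosed values, limit read from the data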
PRMT1 confirm: PRMT1 (human) inhibition, FP confirmation; shares compounds with PRMT1 inh; recombinant His-PRMT1, activity-based probe fluorescence polarization; inhibition, % at 2.79 µM; hit rate 42% among 3,300; AID 687036;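 active means mean inhibition across replicates above the hit cutoff derived for the earlier primary screen, cut at about 22% in these data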
Numbers without * were called inactive; nt = not tested or not shown; ! = repeats disagree.

SMILES	SIAE primary	ABHD4 inh	HTRA1 inh	TCR CD3 inh	PRMT1 inh	PRMT1 confirm
COc1ccc(C2=NCC(=S)Nc3ccc(Cl)cc32)cc1Cl	0	1	-6	6	40*	-2
CCOc1cc2c(cc1OCC)-n1cccc1C(c1ccccc1F)NC2 (stereo unspecified)	-2	8	-13	-4	3	nt
Cc1cc(/C=C2/C(=O)NC(=O)N(Cc3ccco3)C2=O)c(C)n1-c1ccccc1	-13	-3	-5	0	18	nt
C[C@@H]1CN([C@H](C)CO)C(=O)CCCn2nncc2CO[C@@H]1CN(C)C(=O)Oc1ccccc1	5	-2	1	0	-2	nt
COC(=O)C1=C(c2ccc(C(C)=O)cc2)C[C@@H]2CC[C@H]1N2C(=O)N1CCC(O)(c2ccc(Cl)cc2)CC1	-6	-4	-15	2	-1	nt
S=P(N1CCCCCC1)(N1CC1)N1CC1	12	0	3	3	30*	-4
CCOC(=O)c1cncn1[C@@H](C)c1ccccc1	-3	-13	4	-2	-6	nt
CCCC(C)n1[nH]c(=O)c2c1NC(=O)CSC2c1ccc(OC)cc1 (stereo unspecified)	3	1	3	2	4	nt
CCOC(=O)CC(SP1(=S)OCC2(CCCCC2)CO1)C(=O)OCC (stereo unspecified)	-3	-4	-12	0	25*	18
CC12CCC(=O)C=C1CCC1C2CCC2(C)C1CCC2(O)CC#N (stereo unspecified)	4	5	-2	2	-1	nt
Cn1c(O)c(C(c2ccccn2)c2c(O)n(C)c(=S)n(C)c2=O)c(=O)n(C)c1=S	-9	3	-1	0	27*	11
CCOP(=O)(OCC)C(NC(=O)c1ccccc1)C(Cl)(Cl)Cl (stereo unspecified)	3	-3	-2	0	0	nt
Cc1cc(N2CCNC[C@@H]2C)ccc1N1CC[C@@H](O)C1	7	20	nt	5	47*	3
CCC1CN1P(=O)(Oc1ccc(Cl)cc1)N1CC1CC (stereo unspecified)	4	0	-16	0	1	nt
COc1ccc(/C=C2/C(=O)NC(=O)N(C3CCCCC3)C2=O)cc1CSc1ccccn1	12	16	nt	-1	26*	6
COc1ccc(CN2C(=O)NC(=O)/C(=C/c3ccc([N+](=O)[O-])s3)C2=O)cc1	-8	-82	34	-38	31*	66*
Nc1c2c(nc3ccccc13)CCN(Cc1ccccc1)C2	-1	8	2	3	44*	9
COCCCNP1(=O)OCC(C)([N+](=O)[O-])CO1 (stereo unspecified)	-6	-7	4	3	-4	nt
COP(=O)(OC)OC=C(Cl)Cl	12	11	nt	8	6	nt
Cc1ccc2[nH]c3c(c2c1)CN(C(=O)CN1C[C@H]2C[C@@H](C1)c1cccc(=O)n1C2)CC3	4	4	-6	0	50*	1
CN1CCC2(CC1)C(C#N)=C(N)NC(S)=C2C#N	-8	8	15	-23	31*!	19
CCN1C(=O)C(=C/C=C/c2ccco2)C(=O)N(CC)C1=S	-81	-134	-67	-52	27*	34*
CCN(C)C(C)Cc1cccc(C(F)(F)F)c1 (stereo unspecified)	6	-5	nt	-11	-4	nt
CC1=NCCc2c1[nH]c1cc(O)ccc21	11	9	19	7	119*	125*
C[C@]12CC[C@H]3[C@@H](CCC4=CC(=O)CC[C@@]43O)[C@@H]1CCC2=O	-1	2	11	-9	0	nt
SMILES	SIAE primary	ABHD4 inh	HTRA1 inh	TCR CD3 inh	PRMT1 inh	PRMT1 confirm
Oc1ccc(C2=CCNCC2)cc1O	-2	12	11	8	25*	28*
Cc1cc(C)cc(N2C(=O)NC(=O)/C(=C\c3cccn3-c3ccc(Cl)cc3)C2=O)c1	-21	-5	0	0	3	nt
CCN(CC)c1ccc(/C=C2/C(=O)NC(=O)N(Cc3ccco3)C2=O)cc1	-87	-71	-17	-72	30*	3
CCc1ccc(NC(=O)CCNC(=O)N2C[C@H]3C[C@@H](C2)c2cccc(=O)n2C3)cc1	2	13	0	9	1	nt
O=c1c2ccccc2nc(-c2ccccc2Cl)n1-c1cccc(O)c1	0	1	-2	-3	-1	nt
COc1ccc(N2C(=O)NC(=O)/C(=C\c3ccc([N+](=O)[O-])s3)C2=O)cc1	-65	-71	18	-54	39*	50*
COc1ccccc1C=C1C(=O)NC(=S)NC1=O	3	-3	7	-4	30*	39*
